Measured values taken from ChEMBL document CHEMBL2203113, “Discovery of 2-(2-oxo-1-phenyl-5-pyridin-2-yl-1,2-dihydropyridin-3-yl)benzonitrile (perampanel): a novel, noncompetitive α-amino-3-hydroxy-5-methyl-4-isoxazolepropanoic acid (AMPA) receptor antagonist” (J Med Chem, 2012).

Experiments:
[1] = Antagonist activity at AMPA receptor in E18 rat cerebral cortical neurons assessed as inhibition of AMPA-induced intracellular Ca2+ response by fura-2 AM dye based fluorimetry; type: functional, cell-based
Mus musculus [2] = assay: Anticonvulsant activity in po dosed ddY mouse AMPA-induced seizure model; type: functional; conditions: read-out: MED
In short: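 Male 5-week-old ddY mice given compound orally as a 0.5% MC suspension 1 h before challenge. Clonic seizures induced by intracerebroventricular AMPA infusion at 2 nmol/5 μL/min; latency to clonic seizure recorded. MED taken as lowest dose giving statistically significant prolongation of latency.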

[3] = Ratio of drug level in brain to plasma in ddY mouse at 3 mg/kg, po after 60 mins; type: ADME, organism-based; parameters: dose 3 mg/kg, route oral; conditions: brain and plasma, read-out: BPR
In short: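 Male ddY mice dosed orally at 3 mg/kg; brain and plasma taken at 60 min. Brain homogenized in two volumes of water, then processed like plasma (methanol/perchloric deproteinization, HPLC with fluorescence). Ratio is the mean of two or three animals.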

Mus musculus [4] = assay: Anticonvulsant activity in ICR mouse pentylenetetrazole-induced seizure model at 0.75 to 3 mg/kg, po after 30 mins; type: functional; conditions: 0.5 h, dose mg/kg 0.75-3
[5] = Tmax in Sprague-Dawley rat at 1 mg/kg, po; type: ADME, organism-based; parameters: dose 1 mg/kg, route oral; conditions: in vivo
In short: (§1)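 Fasted male Sprague-Dawley rats, single 1 mg/kg dose iv or po, n = 3 per route. Blood drawn at set time points; plasma deproteinized with methanol/60% perchloric solution (500:1 v/v) and assayed by HPLC with fluorescence. Parameters from mean plasma concentrations of three animals by model-independent analysis; F = AUC(0-inf) oral/iv ratio.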

[6] = Half life in Sprague-Dawley rat at 1 mg/kg, iv; type: ADME, organism-based; parameters: dose 1 mg/kg, route intravenous; conditions: in vivo; in short: as §1
Mus musculus [7] = assay: Anticonvulsant activity in ddY mouse MES-induced seizure model 0.75 to 2.12 mg/kg, po after 1hr; type: functional; conditions: dose mg/kg 0.75-2.12
[8] = Oral bioavailability in Sprague-Dawley rat at 1 mg/kg; type: ADME, organism-based; conditions: in vivo; in short: as §1
[9] = Cmax in Sprague-Dawley rat at 1 mg/kg, po; type: ADME, organism-based; parameters: dose 1 mg/kg, route oral; conditions: in vivo; in short: as §1
[10] = Half life in healthy human; type: ADME, organism-based; conditions: in vivo
Mus musculus [11] = assay: Anticonvulsant activity in DBA/2J mouse audinogenic seizure model at 0.3 to 3 mg/kg, po after 1 hr; type: functional; conditions: dose mg/kg 0.3-3
Rattus norvegicus [12] = assay: AUC in Sprague-Dawley rat at 1 mg/kg, iv; type: ADME, organism-based, Plasma; parameters: dose 1 mg/kg, route intravenous; conditions: in vivo; in short: as §1
Rattus norvegicus [13] = assay: AUC in Sprague-Dawley rat at 1 mg/kg, po; type: ADME, organism-based, Plasma; parameters: dose 1 mg/kg, route oral; conditions: in vivo; in short: as §1
[14] = Plasma clearance in Sprague-Dawley rat at 1 mg/kg, iv; type: ADME, organism-based; parameters: dose 1 mg/kg, route intravenous; in short: as §1
[15] = Volume of distribution at steady state in Sprague-Dawley rat at 1 mg/kg, iv; type: ADME, organism-based; parameters: dose 1 mg/kg, route intravenous; conditions: in vivo, read-out: Vdss; in short: as §1
[16] = Ratio of drug level in brain to plasma in Sprague-Dawley rat at 10 mg/kg, po after 30 mins; type: ADME, organism-based; parameters: dose 10 mg/kg, route oral; conditions: brain and plasma, read-out: BPR
In short: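 Male Sprague–Dawley rats were dosed orally. Brain was homogenized in two volumes of water. Brain homogenate and plasma were deproteinized with methanol/60% perchloric solution (500:1 v/v) and quantified by HPLC with fluorescence detection. The ratio is brain over plasma concentration, each value the mean of two or three animals.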

Nucleic Acid = assay: Ratio of drug level in CSF to fraction unbound in plasma in ddY mouse at 0.5 mg/kg, ip after 20 mins; type: ADME, organism-based, Rattus norvegicus; parameters: dose 0.5 mg/kg, route intraperitoneal; conditions: in vivo
In short: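 Male ddY mice were dosed ip. CSF was taken by cisternal puncture and processed like plasma: deproteinized with methanol/60% perchloric solution (500:1 v/v), then analysed by HPLC with fluorescence detection. The ratio is CSF concentration over unbound plasma concentration. Each value is the mean of two or three animals.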

Compound	IC50 [1] [nM]	further results
N#Cc1ccccc1-c1cc(-c2ccccn2)cn(-c2ccc(F)nc2)c1=O	500	–
N#Cc1sccc1-c1cc(-c2ccccn2)cn(-c2cccnc2)c1=O	180	minimal effective dose (Mus musculus [2]): 25 mg/kg
O=C1COC(c2ccccc2)=NN1c1ccccc1	9170	–
O=c1c(-c2ccccc2Cl)cc(-c2ccccn2)cn1-c1cccnc1	400	minimal effective dose (Mus musculus [2]): 25 mg/kg
N#Cc1ccccc1-c1cc(-c2ccccc2C#N)c(=O)n(-c2ccccc2)c1	8430	–
N#Cc1ccccc1-c1cc(-c2ccncc2)cn(-c2ccccc2)c1=O	5530	–
COc1ccccc1-n1cc(-c2ccccn2)cc(-c2ccccc2C#N)c1=O	150	–
N#Cc1cccc(-c2cc(-c3ccccn3)cn(-c3ccccc3)c2=O)c1	7260	–
O=c1c(-c2ccccc2)cc(-c2ccccn2)cn1-c1ccccc1	320	–
N#Cc1ccccc1-c1cc(-c2ccccn2)cn(-c2cccnc2)c1=O	210	minimal effective dose (Mus musculus [2]): 10 mg/kg
O=c1c(-c2ccccc2)cc(-c2ccccn2)cn1-c1cccnc1	440	–
O=c1[nH]cc(-c2ccccc2)cc1-c1ccccc1	57700	–
O=c1c(-c2ccccc2)cc(-c2ccccc2)cn1-c1ccccc1	1080	–
N#Cc1ccccc1-c1cc(-c2ccsc2)cn(-c2ccccc2)c1=O	140	–
CCCC1=NN(c2ccccc2)C(=O)CO1	> 150000	–
O=C1COC(C2CCCCC2)=NN1c1ccccc1	> 150000	–
N#Cc1ccc(-c2cc(-c3ccccn3)cn(-c3ccccc3)c2=O)cc1	28700	–
COc1ccccc1-c1cc(-c2ccccc2C#N)c(=O)n(-c2ccccc2)c1	740	–
O=C1CCC(c2ccccc2)=NN1c1ccccc1	28100	–
O=C1COC(Cc2ccccc2)=NN1c1ccccc1	> 150000	–
O=c1c(-c2ccccc2F)cc(-c2ccccn2)cn1-c1ccccc1	200	–
COc1ccc(-n2cc(-c3ccccn3)cc(-c3ccccc3C#N)c2=O)cc1	440	–

Compound	IC50 [1] [nM]	further results
O=c1c(-c2cccnc2F)cc(-c2ccccn2)cn1-c1cccnc1	1450	minimal effective dose (Mus musculus [2]): 10 mg/kg
O=C1COC(c2ccccc2)=NN1Cc1ccccc1	33700	–
O=C1COC(c2ccccc2)=NN1C1CCCCC1	> 150000	–
N#Cc1ncccc1-c1cc(-c2ccccn2)cn(-c2ccccc2)c1=O	200	minimal effective dose (Mus musculus [2]): 5 mg/kg
N#Cc1ccccc1-c1cc(-c2cccs2)cn(-c2ccccc2)c1=O	100	–
O=c1c(-c2ccccc2Cl)cc(-c2ccccn2)cn1-c1ccccc1	100	–
COc1ccccc1-c1cc(-c2ccccn2)cn(-c2ccccc2)c1=O	1420	–
N#Cc1ccccc1-c1cc(-c2ccccc2F)cn(-c2ccccc2)c1=O	200	–
Cc1ccccc1-c1cc(-c2ccccn2)cn(-c2ccccc2)c1=O	400	–
O=c1c(-c2ccccc2C(F)(F)F)cc(-c2ccccn2)cn1-c1cccnc1	2100	–
N#Cc1ccccc1-c1cc(-c2ccccn2)cn(-c2ccccc2C#N)c1=O	> 15000	–
O=c1c(-c2ccsc2)cc(-c2ccccn2)cn1-c1cccnc1	780	–
N#Cc1ccccc1-c1cc(-c2ccccn2)cn(-c2ccccc2)c1=O [PERAMPANEL]	60	Kp at 1 h [3]: 1.06; ED50 (Mus musculus [4]): 0.94 mg/kg; Tmax [5]: 0.5 h; half-life [6]: 2.37 h; minimal effective dose (Mus musculus [2]): 2 mg/kg; ED50 (Mus musculus [7]): 1.6 mg/kg; bioavailability [8]: 64.3%; Cmax [9]: 170 ng/mL; half-life [10]: 70 h; ED50 (Mus musculus [11]): 0.47 mg/kg; AUC (Rattus norvegicus [12]): 0.56 µg/mL/h; AUC (Rattus norvegicus [13]): 0.36 µg/mL/h; clearance [14]: 30.3 mL/min/kg; Vd [15]: 4.56 L/kg; Kp at 0.5 h [16]: 1.14; Ratio (Nucleic Acid): 1.14
COc1ccc(-n2cc(-c3ccccn3)cc(-c3ccccc3C#N)c2=O)cn1	620	–
O=c1c(-c2cccnc2F)cc(-c2ccccn2)cn1-c1ccccc1	370	minimal effective dose (Mus musculus [2]): 5 mg/kg
COc1cccc(-n2cc(-c3ccccn3)cc(-c3ccccc3C#N)c2=O)c1	250	–
O=c1ccc(-c2ccccc2)cn1-c1ccccc1	69500	–
N#Cc1ccccc1-c1cc(-c2cccnc2)cn(-c2ccccc2)c1=O	4020	–
N#Cc1ccccc1-c1cc(-c2ccccc2)cn(-c2ccccc2)c1=O	330	minimal effective dose (Mus musculus [2]): 25 mg/kg
N#Cc1ccc(-n2cc(-c3ccccn3)cc(-c3ccccc3C#N)c2=O)cc1	520	–
O=c1c(-c2cccnc2Cl)cc(-c2ccccn2)cn1-c1ccccc1	680	–
